Consider 3 compounds from ChEMBL document CHEMBL2331506, “Design, synthesis, antiviral and cytostatic evaluation of novel isoxazolidine nucleotide analogues with a carbamoyl linker” (Bioorg Med Chem, 2013).

The source made the active and inactive calls. No rule for the calls is given here.

One series has as its system HEL. The series can be described thus: Cytotoxicity against human HEL cells assessed as alteration of cell morphology up to 100 uM by microscopic analysis. The series is classed as cell-based. Summed up: (§1)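 Uninfected host-cell cultures were exposed to compound and examined by microscopy. Cytotoxicity was expressed as the minimum cytotoxic concentration (MCC) causing a microscopically detectable alteration of normal cell morphology.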

The subject of a further series is Influenza B virus. In words: Antiviral activity against Influenza B virus infected in dog MDCK cells assessed as reduction of virus-induced cytopathogenicity at 250 uM. Type of series: functional, organism-based. Put shortly:
(§2)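 Confluent cell monolayers were infected with 100 CCID50 of virus while exposed to varying compound concentrations. Cytopathicity was scored once it was complete in untreated infected controls. EC50 was taken as the concentration that reduced virus-induced cytopathogenicity by 50%.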
(In general: Protection from cytopathic effect is a common read-out in antiviral testing.)

For the next series, the system named is MDCK. In words: Cytotoxicity against dog MDCK cells assessed as alteration of cell morphology up to 100 uM by microscopic analysis. The series is classed as cell-based, Canis lupus familiaris. Summed up: as §1
For another series, the system named is Coxsackievirus B4. In words: Antiviral activity against Coxsackievirus B4 infected in african green monkey Vero cells assessed as reduction of virus-induced cytopathogenicity at 250 uM. Type of series: functional, organism-based. Put shortly:
(§3)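 Confluent monolayers (HEL fibroblasts, Vero, or HeLa cells as listed) were infected with 100 CCID50 of virus in the presence of varying compound concentrations. Virus-induced cytopathicity or plaque formation was scored once cytopathicity was complete in untreated infected controls. EC50 was taken as the concentration reducing cytopathogenicity or plaque formation by 50%.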

Series [1] deals with Human immunodeficiency virus 2. The series can be described thus: Antiviral activity against Human immunodeficiency virus 2 ROD infected in human CEM cells assessed as reduction of virus-induced giant cell formation at 250 uM after 4 to 5 days. Type of series: functional, organism-based. The note with it: CCRF-CEM. Summed up:
(§4)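 CEM cells at 3 × 10^5 cells/mL were infected with HIV at 100 CCID50 per mL in the presence of compound dilutions. They were held 4–5 days at 37 °C in humidified CO2. Syncytium (giant cell) formation was scored microscopically, and EC50 was taken as the concentration inhibiting giant cell formation by 50%.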

Series [2] relates to Influenza A virus. In words: Antiviral activity against Influenza A virus H3N2 infected in dog MDCK cells assessed as reduction of virus-induced cytopathogenicity at 250 uM. The series is classed as functional, organism-based. Put shortly: as §2
A short description of series [3]: Cytotoxicity against cat CRFK cells assessed as alteration of cell morphology up to 100 uM by microscopic analysis. Type of series: cell-based, Felis catus. Summed up:
as §1

The test system of a further series is Feline coronavirus. The series can be described thus: Antiviral activity against Feline coronavirus infected in cat CRFK cells assessed as reduction of virus-induced cytopathogenicity at 250 uM. The series is classed as functional, organism-based.
Series [4] concerns Mammalian orthoreovirus 1. The series can be described thus: Antiviral activity against Reovirus 1 infected in african green monkey Vero cells assessed as reduction of virus-induced cytopathogenicity at 250 uM. The series is classed as functional, organism-based. Put shortly:
as §3

The test system of a further series is Human respirovirus 3. In words: Antiviral activity against Parainfluenza virus 3 infected in african green monkey Vero cells assessed as reduction of virus-induced cytopathogenicity at 250 uM. Type of series: functional, organism-based. Summed up: as §3
For series [5], the system named is Human alphaherpesvirus 1. The series can be described thus: Antiviral activity against Herpes simplex virus 1 KOS infected in human HEL cells assessed as reduction of virus-induced cytopathogenicity at 250 uM. The series is classed as functional, organism-based. Put shortly:
as §3

Series [6] deals with Human alphaherpesvirus 1. In words: Antiviral activity against thymidine kinase-deficient, ACV-resistant Herpes simplex virus 1 KOS infected in human HEL cells assessed as reduction of virus-induced cytopathogenicity at 250 uM. Type of series: functional, organism-based. Put shortly:
as §2

The subject of a further series is Sindbis virus. In words: Antiviral activity against Sindbis virus infected in african green monkey Vero cells assessed as reduction of virus-induced cytopathogenicity at 250 uM. Type of series: functional, organism-based. Summed up:
as §3

In the next series the test system is HeLa. The series can be described thus: Cytotoxicity against human HeLa cells assessed as alteration of cell morphology up to 100 uM by microscopic analysis. Type of series: cell-based. Summed up:
as §1

A further series has as its system Felid alphaherpesvirus 1. In words: Antiviral activity against Feline herpes virus infected in cat CRFK cells assessed as reduction of virus-induced cytopathogenicity at 250 uM. Type of series: functional, organism-based.
The next series concerns Punta Toro virus. In words: Antiviral activity against Punta Toro virus infected in african green monkey Vero cells assessed as reduction of virus-induced cytopathogenicity at 250 uM. The series is classed as functional, organism-based. Put shortly: as §3
Series [7] has as its system Vesicular stomatitis virus. The series can be described thus: Antiviral activity against Vesicular stomatitis virus infected in human HeLa cells assessed as reduction of virus-induced cytopathogenicity at 250 uM. Type of series: functional, organism-based. Put shortly:
as §2

The subject of series [8] is Vesicular stomatitis virus. The series can be described thus: Antiviral activity against Vesicular stomatitis virus infected in human HEL cells assessed as reduction of virus-induced cytopathogenicity at 250 uM. Type of series: functional, organism-based. Summed up:
as §2

Series [9] concerns Respiratory syncytial virus. In words: Antiviral activity against Respiratory syncytial virus long infected in human HeLa cells assessed as reduction of virus-induced cytopathogenicity at 250 uM. The series is classed as functional, organism-based. Put shortly: as §3
In series [10] the test system is Influenza A virus. The series can be described thus: Antiviral activity against Influenza A virus H1N1 infected in dog MDCK cells assessed as reduction of virus-induced cytopathogenicity at 250 uM. Type of series: functional, organism-based. Summed up: as §2
In the next series the test system is Vero. In words: Cytotoxicity against african green monkey Vero cells assessed as alteration of cell morphology up to 100 uM by microscopic analysis. The note with it: chlorocebus sabaeus. Type of series: cell-based. Put shortly:
as §1

Another series concerns Human alphaherpesvirus 2. The series can be described thus: Antiviral activity against Herpes simplex virus 2 G infected in human HEL cells assessed as reduction of virus-induced cytopathogenicity at 250 uM. Conditions: strain G. Type of series: functional, organism-based. Put shortly: as §3
For series [11], the system named is Human immunodeficiency virus 1. In words: Antiviral activity against Human immunodeficiency virus 1 3B infected in human CEM cells assessed as reduction of virus-induced giant cell formation at 250 uM after 4 to 5 days. The series is classed as functional, organism-based. The note with it: CCRF-CEM. Summed up:
as §4

Take `CCOP(=O)(OCC)[C@@H]1C[C@H](C(=O)Nc2ccc([N+](=O)[O-])cc2)ON1C` (racemic): the Activity entry (in the series on HEL; in the series with MDCK; in [3]; in the series with HeLa; with Vero) was “Non-toxic” throughout. Further, the inhibition result (in the series with Influenza B virus; in the series on Coxsackievirus B4; in series [1]; in the series with Influenza A virus [2]; in the series on Feline coronavirus; in series [4]) was “inactive” in each case. The inhibition result in the series on Human respirovirus 3, with Human alphaherpesvirus 1 [5], in the series on Human alphaherpesvirus 1 [6], with Sindbis virus, with Felid alphaherpesvirus 1 and in the series with Punta Toro virus was “inactive” in each case. For the same compound, the inhibition result (in series [7]; in [8]; in [9]; with Influenza A virus [10]; with Human alphaherpesvirus 2; in series [11]) was “inactive” throughout.
Consider `CCOP(=O)(OCC)[C@@H]1C[C@H](C(=O)Nc2cc(OC)c(OC)cc2C(C)=O)ON1C` (mixture of isomers), for which the Activity result (in the series with HEL; with MDCK; in series [3]; in the series with HeLa; with Vero) was “Non-toxic” throughout. The inhibition result (with Influenza B virus; with Coxsackievirus B4; in series [1]; in the series with Influenza A virus [2]; in the series on Feline coronavirus; in series [4]) was “inactive” each time. Besides, the inhibition result in the series on Human respirovirus 3, in the series on Human alphaherpesvirus 1 [5], in the series with Human alphaherpesvirus 1 [6], with Sindbis virus, with Felid alphaherpesvirus 1 and in the series with Punta Toro virus was “inactive” throughout. The inhibition entry (in series [7]; in series [8]; in [9]; with Influenza A virus [10]; with Human alphaherpesvirus 2; in [11]) was “inactive” throughout.
`CCOP(=O)(OCC)[C@H]1C[C@H](C(=O)Nc2cccc(C#N)c2)ON1C` (racemic): the Activity result (in the series on HEL; with MDCK; in [3]; in the series with HeLa; in the series with Vero) was “Non-toxic” in each case. The inhibition entry (in the series on Influenza B virus; in the series with Coxsackievirus B4; in series [1]; in the series on Influenza A virus [2]; with Feline coronavirus; in series [4]) was “inactive” each time. The inhibition entry in the series with Human respirovirus 3, with Human alphaherpesvirus 1 [5], in the series on Human alphaherpesvirus 1 [6], in the series on Sindbis virus, in the series on Felid alphaherpesvirus 1 and with Punta Toro virus was “inactive” throughout. For the same compound, the inhibition entry (in series [7]; in series [8]; in series [9]; with Influenza A virus [10]; in the series on Human alphaherpesvirus 2; in series [11]) was “inactive” in each case.
